Key:
HL-60 [1] = test: Selectivity index, ratio of cytotoxic IC50 to antiproliferative IC50 for human HL60 cells; format: functional
Procedure, shortened: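 Index = cytotoxic IC50 (trypan blue, 4-day HL-60 exposure) divided by antiproliferative IC50 ([3H]thymidine incorporation), each from dose–response with at least five points.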

HL-60 [2] = test: Induction of cell differentiation in human HL60 cells assessed as superoxide anion production after 4 days by NBT reduction assay; format: functional, cell-based; settings: HL-60, 96 h
Procedure, shortened: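 Cells diluted to 10^5/mL and recovered overnight were exposed 4 days to samples (0.1% v/v DMSO final). Cell suspension (10^6 cells) was mixed 1:1 with NBT 2 mg/mL plus TPA 1 μg/mL in PBS and held 1 h at 37 °C. Formazan-positive cells were counted microscopically among >200 cells. EC50 from 5–7 concentrations in duplicate; 1α,25-dihydroxyvitamin D3 served as reference.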

HL-60 [3] = test: Cytotoxicity against human HL60 cells assessed as loss of membrane integrity after 4 days by trypan blue exclusion assay; format: functional, cell-based; settings: HL-60, 96 h
Procedure, shortened: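 After 18 h recovery at 10^5 cells/mL, HL-60 cells were treated 4 days with samples (final DMSO 0.1% v/v). Cells were mixed 1:4 with trypan blue (0.2% w/v in PBS), held at least 5 min at room temperature and counted by hemocytometer. Viability was taken from duplicate samples; IC50 from 5–7 concentrations in duplicate.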

HL-60 [4] = test: Antiproliferative activity against human HL60 cells assessed as inhibition of [3H]thymidine incorporation after 4 days by liquid scintillation counter; format: functional, cell-based
Procedure, shortened: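 HL-60 cells in log phase diluted to 10^5 cells/mL, preincubated 18 h, then exposed to samples in DMSO (final 0.1% v/v; DMSO-only controls) for 4 days. Cells then pulsed with [3H]thymidine (0.5 μCi/mL, 65 Ci/mmol) for 18 h at 37 °C, 5% CO2, harvested onto glass fiber filters, scintillation counted; incorporation per 10^6 cells as % of DMSO control. IC50 from 5–7 concentrations in duplicate.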

[5] = Inhibition of DMBA-induced preneoplastic lesion formation in a BALB/c mouse mammary organ culture at 2 uM pretreated for 10 days before DMBA-challenge measured after 14 days; format: functional; settings: Mammary gland
Procedure, shortened: (§1)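 Female BALB/c mice, 4 weeks old, primed 9 days with estradiol 1 μg plus progesterone 1 mg. Thoracic glands were cultured 10 days with insulin, prolactin, aldosterone and hydrocortisone plus test agent at 2 μM. DMBA 2 μg/mL was given for 24 h on day 3. Regression followed for 14 days in insulin alone. Glands were formalin-fixed and alum carmine-stained. Lesion incidence gave % inhibition versus DMBA control. Toxicity was scored as duct dilation or amorphous disintegration.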

[6] = Toxicity in BALB/c mouse mammary organ culture assessed as morphological changes in mammary gland at 2 uM after 10 days; format: tissue-based; settings: ex_vivo, 240 h; procedure, shortened: as §1

Structure (SMILES)	Ratio IC50 (HL-60 [1])	EC50 (HL-60 [2]) [nM]	IC50 (HL-60 [3]) [nM]	IC50 (HL-60 [4]) [nM]	inhibition at 2 µM [5] [%]	Activity [6]
CC1=CC(=O)[C@@H](O)[C@]2(C)[C@H]3[C@]4(O)OC[C@]35[C@H]([C@@H](C)[C@H]4O)[C@@H](OC(=O)C(=O)O[C@H]3C(=O)O[C@@H]4C[C@H]6C(C)=CC(=O)[C@@H](O)[C@]6(C)[C@H]6[C@]7(O)OC[C@]64[C@@H]3[C@@H](C)[C@H]7O)C(=O)O[C@@H]5C[C@@H]12.O=C(O)C(=O)O	3.6	> 1500	1800	500	–	–
CC1=CC(=O)[C@@H](O)[C@]2(C)[C@H]3[C@]4(O)OC[C@]35[C@H]([C@@H](C)[C@H]4O)[C@@H](OC(=O)CC(C)(C)OP(=O)(O)O)C(=O)O[C@@H]5C[C@@H]12	6.5	3000	4400	700	–	–
CC1=CC(=O)[C@@H](O)[C@]2(C)[C@H]3[C@]4(O)OC[C@]35[C@H]([C@@H](C)[C@H]4O)[C@@H](OC(=O)CC(O)(C(C)C)C(C)C)C(=O)O[C@@H]5C[C@@H]12	1	9	9	9	–	–
CC1=CC(=O)[C@@H](O)[C@]2(C)[C@H]3[C@]4(O)OC[C@]35[C@H]([C@@H](C)[C@H]4O)[C@@H](OC(=O)CC(O)(CC(C)C)CC(C)C)C(=O)O[C@@H]5C[C@@H]12	1	> 50	40	40	–	–
CCCC(=O)O[C@H]1C(=O)O[C@@H]2C[C@H]3C(C)=CC(=O)[C@@H](O)[C@]3(C)[C@H]3[C@]4(O)OC[C@]32[C@@H]1[C@@H](C)[C@H]4O	–	> 3000	3000	> 3000	82	Non-toxic
CC1=CC(=O)[C@@H](O)[C@]2(C)[C@H]3[C@]4(O)OC[C@]35[C@H]([C@@H](C)[C@H]4O)[C@@H](OC(=O)CC(C)C)C(=O)O[C@@H]5C[C@@H]12	1.5	> 2000	1500	1000	–	–
CC1=CC(=O)[C@@H](O)[C@]2(C)[C@H]3[C@]4(O)OC[C@]35[C@H]([C@@H](C)[C@H]4O)[C@@H](OC(=O)C3(CO)CC3)C(=O)O[C@@H]5C[C@@H]12	2.9	2000	2800	1000	–	–
CC1=CC(=O)[C@@H](O)[C@]2(C)[C@H]3[C@]4(O)OC[C@]35[C@H]([C@@H](C)[C@H]4O)[C@@H](OC(=O)[C@@H](C)CO)C(=O)O[C@@H]5C[C@@H]12	4.3	1900	2500	600	–	–
CC1=CC(=O)[C@@H](O)[C@]2(C)[C@H]3[C@]4(O)OC[C@]35[C@H]([C@@H](C)[C@H]4O)[C@@H](OC(=O)C(C)(C)C(=O)O)C(=O)O[C@@H]5C[C@@H]12	>2.2	> 7000	> 7000	3200	–	–
CC1=CC(=O)[C@@H](O)[C@]2(C)[C@H]3[C@]4(O)OC[C@]35[C@H]([C@@H](C)[C@H]4O)[C@@H](OC(=O)CN(C)C)C(=O)O[C@@H]5C[C@@H]12	1.6	500	800	500	–	–
CC1=CC(=O)[C@@H](O)[C@]2(C)[C@H]3[C@]4(O)OC[C@]35[C@H]([C@@H](C)[C@H]4O)[C@@H](OC(=O)C(C)(C)CO)C(=O)O[C@@H]5C[C@@H]12	3.1	500	600	200	–	–
CC1=CC(=O)[C@@H](O)[C@]2(C)[C@H]3[C@]4(O)OC[C@]35[C@H]([C@@H](C)[C@H]4O)[C@@H](OC(=O)C=C(C3CC3)C3CC3)C(=O)O[C@@H]5C[C@@H]12	3.9	600	750	200	–	–
CC[C@@](O)(CC(=O)O[C@H]1C(=O)O[C@@H]2C[C@H]3C(C)=CC(=O)[C@@H](O)[C@]3(C)[C@H]3[C@]4(O)OC[C@]32[C@@H]1[C@@H](C)[C@H]4O)C(C)C	1.2	17	13	11	–	–
CC1=CC(=O)[C@@H](O)[C@]2(C)[C@H]3[C@]4(O)OC[C@]35[C@H]([C@@H](C)[C@H]4O)[C@@H](OC(=O)CC3(O)CCCC3)C(=O)O[C@@H]5C[C@@H]12	2.1	130	380	190	–	–
CC1=CC(=O)[C@@H](O)[C@]2(C)[C@H]3[C@]4(O)OC[C@]35[C@H]([C@@H](C)[C@H]4O)[C@@H](OC(=O)C=C(C(C)C)C(C)C)C(=O)O[C@@H]5C[C@@H]12	1.9	90	130	70	–	–
CC1=CC(=O)[C@@H](O)[C@]2(C)[C@H]3[C@]4(O)OC[C@]35[C@H]([C@@H](C)[C@H]4O)[C@@H](OC(=O)C[C@]3(O)CC(C)CCC3C(C)C)C(=O)O[C@@H]5C[C@@H]12 (stereo partly specified)	2.3	300	900	400	–	–
CC1=CC(=O)[C@@H](O)[C@]2(C)[C@H]3[C@]4(O)OC[C@]35[C@H]([C@@H](C)[C@H]4O)[C@@H](OC(=O)CC3(O)C(C)(C)CCC3(C)C)C(=O)O[C@@H]5C[C@@H]12	1.3	25	50	40	–	–
CC1=CC(=O)[C@@H](O)[C@]2(C)[C@H]3[C@]4(O)OC[C@]35[C@H]([C@@H](C)[C@H]4O)[C@@H](OC(=O)[C@H](C)CO)C(=O)O[C@@H]5C[C@@H]12	4.2	> 6000	6200	1500	–	–
CC[C@](C)(O)C(=O)O[C@H]1C(=O)O[C@@H]2C[C@H]3C(C)=CC(=O)[C@@H](O)[C@]3(C)[C@H]3C4(O)OC[C@]32[C@@H]1[C@@H](C)[C@H]4O (single isomer, unassigned) [GLAUCARUBINONE]	2.1	1800	1000	500	–	–
COC(=O)[C@@]12OC[C@]34[C@H]([C@@H](O)[C@@H]1O)[C@@]1(C)CC(=O)C(O)=C(C)[C@@H]1C[C@H]3OC(=O)[C@H](OC(=O)C=C(C)C)[C@@H]24 [BRUSATOL]	–	–	–	–	–	Non-toxic
COC(=O)[C@]12OC[C@]34[C@H]([C@@H](O)[C@@H]1O)[C@@]1(C)CC(=O)C(O)=C(C)[C@@H]1C[C@H]3OC(=O)[C@H](OC(=O)C=C(C)C)[C@@H]24 [BRUSATOL]	2.5	70	170	70	70	–
CC1=CC(=O)[C@@H](O)[C@]2(C)[C@H]3[C@]4(O)OC[C@]35[C@H]([C@@H](C)[C@H]4O)[C@@H](O)C(=O)O[C@@H]5C[C@@H]12 [GLAUCARUBOLONE]	3.3	1300	1300	400	–	–
CC(=O)O[C@H]1C(=O)O[C@@H]2C[C@H]3C(C)=CC(=O)[C@@H](O)[C@]3(C)[C@H]3[C@]4(O)OC[C@]32[C@@H]1[C@@H](C)[C@H]4O [HOLACANTHONE]	2.5	200	500	200	–	–
CC[C@](C)(OC(C)=O)C(=O)O[C@H]1C(=O)O[C@@H]2C[C@H]3C(C)=CC(=O)[C@@H](O)[C@]3(C)[C@H]3[C@@H](O)[C@H](O)[C@@]4(C)OC[C@]32[C@@H]14 [QUASSIMARIN]	2.2	90	130	60	–	–
CC[C@@H](C)C(=O)O[C@H]1C(=O)O[C@@H]2C[C@H]3C(C)=CC(=O)[C@@H](O)[C@]3(C)[C@H]3[C@@H](O)[C@H](O)[C@]4(C)OC[C@]32[C@@H]14 [SIMALIKALACTONE D]	–	> 200	200	> 200	–	–
CC1=CC(=O)[C@@H](O)[C@]2(C)[C@H]3[C@]4(O)OC[C@]35[C@H]([C@@H](C)[C@H]4O)[C@@H](OC(=O)CC(C)(C)O)C(=O)O[C@@H]5C[C@@H]12 [SOULARUBINONE]	4.2	200	400	100	–	–
CC1=CC(=O)[C@@H](O)[C@]2(C)[C@H]3[C@@H](O)[C@H](O)[C@@]4(C)OC[C@@]35[C@@H](C[C@@H]12)OC(=O)[C@H](O)[C@@H]45 [YADANZIOLIDE C]	>6.7	10000	> 10000	1500	–	–

Reference: ChEMBL document CHEMBL1156387, “Novel esters of glaucarubolone as inducers of terminal differentiation of promyelocytic HL-60 cells and inhibitors of 7,12-dimethylbenz[a]anthracene-induced preneoplastic lesion formation in mouse mammary organ culture” (J Nat Prod, 2001)
